The values below come from ChEMBL document CHEMBL3627702, “Navigating CYP1A Induction and Arylhydrocarbon Receptor Agonism in Drug Discovery. A Case History with S1P1 Agonists” (J Med Chem, 2015).

The test system of data set [1] is CYP1A1. The data set can be described thus: Induction of CYP1A1 mRNA expression in rat hepatocytes at 10 uM by Taqman analysis relative to control. It counts as ADME, cell-based, Hepatocyte. The note with it: read-out: FC. (In general: Real-time PCR tracks product formation cycle by cycle.)
A further data set concerns Hepatocyte. The data set can be described thus: Induction of CYP1A2 mRNA expression in rat hepatocytes at 10 uM by Taqman analysis relative to control. The note with it: 10 µM. It counts as ADME, cell-based.
Data set [2] has as its system CYP1A2. The data set can be described thus: Induction of CYP1A2 mRNA expression in rat hepatic microsomes at 20 mg/kg, po QD for 4 days relative to control. It counts as ADME, organism-based, Liver. The note with it: hepatic microsomes, read-out: FC. An outline of the steps: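 Male CD rats (226–325 g), n = 3, given test compound by oral gavage once daily for 4 days. Vehicle was 1% w/v methylcellulose aqueous suspension (3–6 mg/mL, 5 mL/kg); target dose 15–30 mg/kg. Liver from the left lateral lobe was put in RNALater, then TRIzol extraction and cDNA conversion; Cyp1a analysed on low-density arrays.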

Data set [3] has as its system CYP1A1. The data set can be described thus: Induction of CYP1A1 mRNA expression in rat hepatic microsomes at 20 mg/kg, po QD for 4 days relative to control. The note with it: hepatic microsomes, read-out: FC. Format: ADME, organism-based, Liver. An outline of the steps: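 Male CD rats, n = 3, received the compound once daily by oral gavage for 4 days in 1% methylcellulose suspension at 5 mL/kg. At necropsy a left lateral liver lobe section was stored in RNALater on ice. Tissue was TRIzol-homogenized, RNA purified, DNased and converted to cDNA. Cyp1a1 was read on low density arrays and expressed relative to control.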

In data set [4] the test system is CYP1A2. The data set can be described thus: Induction of CYP1A2 mRNA expression in Sprague-Dawley rat hepatic microsomes at 25 mg/kg, po QD for 4 days relative to control. It counts as ADME, organism-based, Liver. The conditions noted are these: read-out: FC.
For data set [5], the system named is Rattus norvegicus. The data set can be described thus: Dose normalized AUC in Sprague-Dawley rat at 25 mg/kg, po QD measured on day 4. Format: ADME, organism-based. The note with it: in vivo. The essentials: (§1)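 Male CD rats (226−325 g), n = 3, given the compound once daily by oral gavage for 4 days. Vehicle was 1% (w/v) methylcellulose aq suspension at 3−6 mg/mL, dosed at 5 mL/kg (target 15−30 mg/kg). Tail vein blood was taken on days 1 and 4 up to 24 h postdose. Blood was diluted 1:1 with water, extracted by acetonitrile protein precipitation and analysed by LC−MS/MS against calibration standards in diluted blood.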

Data set [6] is described as follows: Oral bioavailability in CD rat at 3 mg/kg. Format: ADME, organism-based. The conditions noted are these: in vivo. An outline of the steps:
(§2)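 Male CD rats cannulated in the femoral and jugular veins, n = 3, crossover design. Day 1: 1 h iv infusion at 1 mg/kg (0.2 mg/mL in ≤5% DMSO/≥95% 10% Kleptose in saline, 5 mL/kg/h). Day 2: oral gavage at 3 mg/kg (0.6 mg/mL in 1% methylcellulose, 5 mL/kg). Blood assayed by LC–MS/MS after acetonitrile precipitation.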

The nature of data set [7]: Half life in CD rat at 1 mg/kg, iv. It counts as ADME, organism-based. The note with it: in vivo. The essentials:
(§3)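 Male CD rats carried femoral vein (dosing) and jugular vein (sampling) cannulae and recovered at least 2 days. They received a 1 h iv infusion at 5 mL kg−1 h−1, target 1 mg/kg, at 0.2 mg/mL in DMSO/10% Kleptose in saline (≤5%:≥95%). pH was adjusted to 8.0 if needed and the solution filtered. Definitive studies used n = 3 in crossover; others used single animals.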

A short description of data set [8]: AUC in Sprague-Dawley rat at 25 mg/kg, po QD measured on day 4. The note with it: in vivo. Format: ADME, organism-based. An outline of the steps: as §1
In data set [9] the test system is Rattus norvegicus. The data set can be described thus: Dose normalized AUC in Sprague-Dawley rat at 25 mg/kg, po QD measured on day 1. It counts as ADME, organism-based. The note with it: in vivo. The essentials: as §1
A short description of data set [10]: Cmax in Sprague-Dawley rat at 25 mg/kg, po QD measured on day 1. It counts as ADME, organism-based. Further details: dose 25 mg/kg, route oral. The conditions noted are these: in vivo. The essentials: as §1
A short description of data set [11]: Blood clearance in CD rat at 1 mg/kg, iv. Format: ADME, organism-based. The essentials: as §3
Data set [12] deals with CYP1A1. The data set can be described thus: Induction of CYP1A1 mRNA expression in Sprague-Dawley rat hepatic microsomes at 25 mg/kg, po QD for 4 days relative to control. Format: ADME, organism-based, Liver. The conditions noted are these: read-out: FC. An outline of the steps:
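Male CD rats (226–325 g, n = 3) were dosed by oral gavage once daily for 4 days as a 1% w/v aqueous methylcellulose suspension (3–6 mg/mL, 5 mL/kg). At the end of the study, a left lateral liver lobe section was placed in RNALater and homogenised in TRIzol. RNA was purified, DNase-treated and converted to cDNA, and Cyp1a1 was read on low-density TaqMan arrays.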

The nature of data set [13]: Volume of distribution at steady state in CD rat at 1 mg/kg, iv. Format: ADME, organism-based. The note with it: in vivo, read-out: Vdss. An outline of the steps: as §2
Data set [14] is described as follows: Lipophilicity, log D of the compound at pH 7.4. Format: physicochemical. The conditions noted are these: buffer.
Data set [15] in a line: Dissociation constant, pKa of the compound. Format: physicochemical.
A short description of data set [16]: AUC in Sprague-Dawley rat at 25 mg/kg, po QD measured on day 1. It counts as ADME, organism-based. The note with it: in vivo. An outline of the steps:
as §1

Data set [17] can be described thus: Cmax in Sprague-Dawley rat at 25 mg/kg, po QD measured on day 4. Format: ADME, organism-based. The arrangement: dose 25 mg/kg, route oral. The note with it: in vivo. The essentials:
as §1

With `CC(C)Oc1ncc(-c2nc(-c3cccc4c3OCCNC4CCCC(=O)O)no2)cc1Cl` (stereo in doubt; 6), the fold induction at 10 µM with CYP1A1 [1] amounted to 43. The “fold change (FC)” value in the data set with Hepatocyte is 19. Also, the fold induction at 96 h in the data set on CYP1A2 [2] and in the data set on CYP1A1 [3] was 2 throughout.
Take `Cc1c(-c2noc(-c3ccc(OC(C)C)c(C#N)c3)n2)ccc2c1OCCN(C(CO)CO)C2`: the fold induction at 96 h in the data set on CYP1A2 [4] is 2; in the data set on CYP1A1 [12] it was 40. The AUC/dose with Rattus norvegicus [5] was 30 kg·min/L; with Rattus norvegicus [9], 22 kg·min/L. This molecule also gave a bioavailability in data set [6] of 69%. The half-life in data set [7] was 1 h. For the same molecule, the AUC in data set [8] was 12600 ng·h/mL; in data set [16], 8840 ng·h/mL. In addition, the Cmax in [10] amounted to 870 ng/mL; in [17], 1140 ng/mL. Also, in [11], the clearance turned out to be 54 mL/min/kg. Also, the Vd in data set [13] was 4 L/kg. In [14], this molecule showed a logD of 2.86. Further, the pKa in [15] was determined as 6.3.

By bioavailability is commonly meant dose-corrected exposure relative to a reference, in per cent. Broadly, the half-life is the time needed for the level to fall by half in the phase considered. A low value points to rapid decline. A word on the AUC: it is concentration integrated over time. High values mean high exposure, low ones low exposure. Usually Cmax stands for the peak of the concentration-time curve. For orientation: clearance means the volume of plasma or blood freed of the substance per unit of time. A higher clearance goes with a high capacity for elimination. The term logD denotes the decadic logarithm of the distribution of all forms, ionised or not, between an organic phase and buffer at a given pH. Broadly, the pKa is the negative logarithm of the acid dissociation constant. Low values mean a stronger acid or weaker base, high ones a weaker acid or stronger base.
